From ChEMBL document CHEMBL1821684, “A novel and efficient one-pot synthesis of symmetrical diamide (bis-amidate) prodrugs of acyclic nucleoside phosphonates and evaluation of their biological activities” (Eur J Med Chem, 2011)
Calls of active or inactive are those of the source. No cut-off for these calls is given here.

How the values were obtained:
[1] = Antiproliferative activity against human HepG2 after 72 hrs by XTT assay; assay type: functional; conditions: HepG
Outline: (§1)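 CCRF-CEM, HL-60 and HeLa S3 cells were grown in RPMI 1640 with 5% calf fetal serum, and Hep G2 cells in Eagle's MEM with 10% calf fetal serum. Cells were exposed to compound, and growth was ended 72 h after drug addition. Viability was then quantified by the XTT spectrophotometric assay.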

[2] = tested on: HL-60; assay: Antiproliferative activity against human HL60 after 72 hrs by XTT assay; assay type: functional, cell-based; conditions: HL-60, 72 h; outline: as §1
[3] = Antiproliferative activity against human HeLaS3 after 72 hrs by XTT assay; assay type: functional; conditions: HeLa S3, 72 h; outline: as §1
[4] = tested on: CCRF-CEM; assay: Antiproliferative activity against human CCRF-CEM after 72 hrs by XTT assay; assay type: functional, cell-based; outline: as §1
[5] = species on record: Mus musculus; assay: Immunomodulatory activity in C57BL/6 mouse peritoneal cells assessed as inhibition of LPS-induced NO production at 25 uM after 24 hrs by Griess reagent method; assay type: functional
Outline: (§2)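 Peritoneal cells pooled from 4 female C57BL/6 mice (8–10 weeks) were seeded at 2 × 10^6 cells/mL in complete RPMI-1640 with 10% FBS, at 37 °C and 5% CO2. Compound was given alone or with IFN-γ (5000 pg/mL) or IFN-γ plus E. coli LPS (100 pg/mL) for 24 h. Supernatant nitrite was measured with Griess reagent (5 min, A540) against a nitrite calibration curve.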

[6] = species on record: Mus musculus; assay: Immunostimulatory activity in C57BL/6 mouse peritoneal cells assessed as stimulation of LPS-induced NO production at 25 uM after 24 hrs by Griess reagent method; assay type: functional; outline: as §2
[7] = tested on: Human immunodeficiency virus 1; assay: Antiviral activity against HIV1 3B infected in human MT-2 cells assessed as reduction in virus-induced cytopathic effect after 5 days by luminescence assay; assay type: functional, organism-based; conditions: Human immunodeficiency virus 1, 3B, MT2, 120 h
Outline: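 MT-2 cells were kept below 0.6 × 10^6 cells/mL and infected in bulk with HIV-1 IIIB for 3 h at MOI 0.0055. They were seeded at 3 × 10^3 cells/well with 3-fold serial compound dilutions in triplicate, 0.5% DMSO final. After 5 days at 37 °C, cytopathic effect was read by CellTiter-Glo luminescence. EC50 came from non-linear regression of multiple data sets.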

[8] = Cytotoxicity against human MT2 cells assessed as inhibition of cell proliferation after 5 days by luminescence assay; assay type: cell-based
Outline: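 Uninfected MT-2 cells at 3 × 10^3 cells/well were run on replicate plates alongside the antiviral assay, with 3-fold serial compound dilutions in triplicate and 0.5% DMSO final. After 5 days at 37 °C, viability was read by CellTiter-Glo luminescence. CC50 came from non-linear regression of multiple data sets.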

Structure (SMILES)	IC50 [2] [µM]	IC50 [4] [µM]	EC50 [7] [µM]	IC50 [1] [µM]	IC50 [3] [µM]	inhibition [5]	Activity [6]	CC50 at 120 h [8] [µM]
CCOC(=O)[C@H](C)NP(=O)(COCCn1cnc2c(=O)[nH]c(N)nc21)N[C@@H](C)C(=O)OCC	3.02	1.22		2.32	3.94	inactive	inactive	
C[C@H](Cn1cnc2c(N)nc(F)nc21)OCP(=O)(O)O			> 85.3					> 100
CCOC(=O)[C@H](C)NP(=O)(COCCn1cnc2c(NC3CCCCCCC3)nc(N)nc21)N[C@@H](C)C(=O)OCC						inactive	inactive	
CCOC(=O)[C@H](C)NP(=O)(CO[C@H](CF)Cn1cnc2c(NC3CC3)nc(N)nc21)N[C@@H](C)C(=O)OCC			10.7			inactive	inactive	> 100
Nc1nc(NC2CC2)c2ncn(C[C@@H](CF)OCP(=O)(O)O)c2n1			13.2					> 100
CCOC(=O)[C@H](C)NP(=O)(COCCn1cnc2c(NC3CC3)nc(N)nc21)N[C@@H](C)C(=O)OCC [RABACFOSADINE]	0.78	0.48		1.74	2.15	inactive	inactive	

Further compounds by falling EC50 [7], results first:

IC50 [2] [µM]	IC50 [4] [µM]	EC50 [7] [µM]	Structure (SMILES)	IC50 [1] [µM]	IC50 [3] [µM]	inhibition [5]	Activity [6]	CC50 at 120 h [8] [µM]
		5.51	CCOC(=O)[C@H](C)NP(=O)(CO[C@H](C)Cn1cnc2c(N)nc(F)nc21)N[C@@H](C)C(=O)OCC			inactive	inactive	> 100
		1.13	CCOC(=O)[C@H](C)NP(=O)(COCCOc1cc(N)nc(N)n1)N[C@@H](C)C(=O)OCC			inactive	inactive	73.3
		0.94	C[C@H](Cn1cnc2c(N)nc(N)nc21)OCP(=O)(O)O					> 100
		0.54	CCOC(=O)[C@H](C)NP(=O)(CO[C@H](CF)Cn1cnc2c(N)ncnc21)N[C@@H](C)C(=O)OCC			inactive	inactive	> 100
		0.29	CCOC(=O)[C@H](C)NP(=O)(CO[C@H](C)Cn1cnc2c(N)nc(N)nc21)N[C@@H](C)C(=O)OCC			inactive	inactive	> 100
